For orientation: Kd means the equilibrium constant for the complex coming apart. Usually ΔTm stands for the change in melting temperature against a reference sample. A word on the IC50: it is the midpoint of a concentration-inhibition curve.

A short description of experiment [1]: Inhibition of Mycobacterium tuberculosis N-terminal His-tagged BioA assessed as dissociation constant by isothermal titration calorimetry. Put shortly: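 Isothermal titration calorimetry at 25 °C in 25 mM HEPES pH 7.5, 50 mM NaCl, with 100 µM PLP-saturated His-tagged BioA (E. coli-expressed) in the cell. Ligand at 1.0, 1.5 or 2.0 mM, DMSO matched, given as 2 µL injections 150 s apart with stirring at 750 rpm. First injection discarded; heats of dilution corrected. KD = 1/KA from curve fit, averaged over three replicates.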
For orientation: Isothermal titration calorimetry measures the heat released or taken up as one component is titrated into another.

For experiment [2], the system named is Mycobacterium tuberculosis. Put plainly: Inhibition of Mycobacterium tuberculosis N-terminal His-tagged BioA assessed as temperature of denaturation shift by […]. Put shortly: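 Differential scanning fluorimetry with 0.05 mg/mL holo BioA in 25 mM HEPES pH 7.5, 50 mM NaCl, 5× SYPRO Orange, and 5 mM fragment from 200 mM DMSO stock. Heated 55–100 °C in 0.5 °C steps with 60 s dwell. Tm taken at the first-derivative peak; the shift is against the mean of DMSO-only controls on the same plate. Four replicates, mean with standard error.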

The test system of experiment [3] is Mycobacterium tuberculosis. Put plainly: Antimycobacterial activity against Mycobacterium tuberculosis H37Rv assessed as growth inhibition after 9 days by Whole cell growth assay in presence of 1000 nM biotin. In kind it is functional, organism-based. The settings on record: 216 h. A digest of the protocol:
(§1)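 Virulent H37Rv wild type pregrown in Sauton's medium with 1000 nM biotin to OD580 1.0–1.2, washed twice in biotin-free Sauton's medium, and seeded at OD580 0.03 in biotin-free medium or with 1000 nM biotin added. Compounds were tested at 2-fold dilutions, 1000 to 3.9 µM final, against no-compound controls. OD read after nine days at 37 °C, in triplicate; MIC calculated.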

The subject of experiment [4] is Mycobacterium tuberculosis. Kind of experiment: Antimycobacterial activity against Mycobacterium tuberculosis H37Rv assessed as growth inhibition after 9 days by Whole cell growth assay. In kind it is functional, organism-based. The following applies: 216 h. A digest of the protocol: as §1
For experiment [5], the system named is Mycobacterium tuberculosis. Put plainly: Antimycobacterial activity against Mycobacterium tuberculosis BioA-UE strain assessed as growth inhibition after 9 days by Whole cell growth assay in presence of 1000 nM biotin. In kind it is functional, organism-based. The settings on record: 216 h. A digest of the protocol:
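Mtb BioA-underexpressing strain pregrown in Sauton's medium with 1000 nM biotin to OD580 1.0–1.2, washed twice in biotin-free Sauton's medium, and seeded at OD580 0.03 in medium with 1000 nM biotin plus 200 ng/mL anhydrotetracycline. Compounds were tested at 2-fold serial dilutions, 1000 to 3.9 µM final, against no-compound controls. OD read after nine days at 37 °C, in triplicate; MIC calculated from growth.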

A short description of experiment [6]: Inhibition of Mycobacterium tuberculosis H37Rv N-terminal His-tagged BioA using KAPA substrate by in vitro biochemical assay.

A value given as a limit tells only on which side of the number the result lay.

Consider `NCc1nc2ccccc2s1`, for which the Kd in experiment [1] was 30.3 µM. Besides, the ΔTm in experiment [2] is -6.5 °C. For the same molecule, the IC50 in experiment [3] turned out to be 304 µM; in experiment [4], 250 µM; in experiment [5], 368 µM.
On the same counts, the results for `CNCc1ccc(Cn2cccn2)cc1` are 11.7 µM, 5.3 °C, over 1000 µM, over 1000 µM and over 1000 µM.
As for `NC(=O)c1ccc(-c2ccccn2)s1`, the Kd in experiment [1] is 6.9 µM. Besides, the ΔTm in experiment [2] stood at 6.3 °C. Moreover, the IC50 was over 1000 µM in experiment [3], 249 µM in experiment [4] and 39.2 µM in experiment [5].
In the case of `O=C(c1ccccc1)C1CCNCC1`, the Kd in experiment [1] amounted to 41.8 µM. For the same molecule, the ΔTm in experiment [2] was 3.6 °C. In addition, the IC50 worked out at 357 µM in experiment [3], 340 µM in experiment [4] and 260 µM in experiment [5].
With `NCc1ccc(Cn2cc(Cl)cn2)cc1`, in experiment [1], the Kd worked out at 6.8 µM. Besides, the ΔTm in experiment [2] was -11.9 °C.
The molecule `O=c1cc(-c2ccccc2F)[nH]c2cc3c(cc12)OCO3` came in with an IC50 in experiment [6] of 440 nM.
Take `NC(=O)c1ccc(-n2ccnc2)cc1`: the Kd in experiment [1] was 15 µM. Moreover, the ΔTm in experiment [2] turned out to be 4.1 °C. In addition, the IC50 in experiment [3], in experiment [4] and in experiment [5] was over 1000 µM throughout.
In the case of `CC(=O)Nc1ccc2c(c1)C=CC2=O`, in experiment [1], the Kd was 21.7 µM. Moreover, in experiment [2], the ΔTm is 3.6 °C. Also, the IC50 in experiment [3], in experiment [4] and in experiment [5] was over 1000 µM throughout.

Values taken from ChEMBL document CHEMBL3580577, “Fragment-based exploration of binding site flexibility in Mycobacterium tuberculosis BioA” (J Med Chem, 2015).
